Measured values reported in ChEMBL document CHEMBL4673306, “Exploration of nitrogen heterocycle scaffolds for the development of potent human neutrophil elastase inhibitors” (Bioorg Med Chem, 2021).

Experiments:
[1] = target: T1, Neutrophil elastase (Homo sapiens, UniProt P08246); test: Inhibition of human neutrophil elastase using N-methylsuccinyl-Ala-Ala-Pro-Val-7-amino-4-methylcoumarin as substrate measured for every 30 sec for 10 mins by fluorescence based assay
T1 sequence (P08246 whole entry): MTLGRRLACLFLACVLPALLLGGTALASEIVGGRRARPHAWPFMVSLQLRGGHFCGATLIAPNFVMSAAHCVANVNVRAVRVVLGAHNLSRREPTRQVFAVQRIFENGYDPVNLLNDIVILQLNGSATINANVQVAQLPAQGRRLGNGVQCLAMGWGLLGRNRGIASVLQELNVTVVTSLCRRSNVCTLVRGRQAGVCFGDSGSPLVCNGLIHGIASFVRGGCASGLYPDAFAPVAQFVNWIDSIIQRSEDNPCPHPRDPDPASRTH

[2] = Stability of compound in PBS at pH 7.4 assessed as half life by spectrophotometry; format: physicochemical; conditions: buffer
How it was run: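 Spontaneous hydrolysis measured at 20 °C in 0.05 M phosphate buffer, pH 7.4, with compound at 20 μM. Absorbance was read at each compound's characteristic maximum over time until it stopped falling (A∞). k' was taken from the slope of log(At − A∞) versus time, and t1/2 = 0.693/k'.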

| IC50 [1] | Structure (SMILES) | IC50 ([1]; read-out: IC50) [µM] | t1/2 [2] [h] |
| --- | --- | --- | --- |
| Not Active | COc1cccc(NC(=O)c2cnc3cc(C)nn3c2C)c1 | – | – |
| – | N#Cc1nn(C(=O)c2ccccc2)c2ncccc12 | 0.16 | – |
| – | Cc1cccc(C(=O)n2nc(C#N)c3cnccc32)c1 | 0.01 | 0.203 |
| – | O=C(C1CC1)n1nc([N+](=O)[O-])c2cccnc21 | 0.021 | 1.56 |
| – | Cc1ccc(C(=O)n2nc(C#N)c3cccnc32)cc1 | 1.5 | – |
| – | Cc1cccc(C(=O)n2nc(C)c3cnccc32)c1 | 0.76 | – |
| Not Active | COc1cccc(CNC(=O)c2cnc3cc(C)nn3c2C)c1 | – | – |
| – | Cc1cccc(C(=O)n2cc(C#N)c3ncccc32)c1 | – | 1.28 |
| – | Cc1cccc(C(=O)n2nc(C(F)(F)F)c3cnccc32)c1 | 0.033 | 1.777 |
| – | CCOC(=O)c1nn(C(=O)c2cccc(C)c2)c2ccncc12 | 0.016 | 2.45 |
| – | Cc1cccc(C(=O)n2nc(C(F)(F)F)c3cccnc32)c1 | 0.42 | – |
| – | O=C(C1CC1)n1nc(C(F)(F)F)c2cnccc21 | 0.087 | 6.435 |
| – | O=C(C1CC1)n1ccc2nccnc21 | 7.9 | – |
| – | CCOC(=O)c1nn(C(=O)C2CC2)c2ccncc12 | 0.069 | 7.28 |
| – | N#Cc1nn(C(=O)C2CC2)c2ccncc12 | 0.079 | 1.32 |
| – | Cc1cccc(C(=O)n2nc(C(=O)OC(C)C)c3cccnc32)c1 | 0.98 | – |
| Not Active | COc1cccc(NC(=O)c2cnc3cc(C(C)(C)C)nn3c2C)c1 | – | – |

| IC50 [1] | Structure (SMILES) | IC50 ([1]; read-out: IC50) [µM] | t1/2 [2] [h] |
| --- | --- | --- | --- |
| – | CCOC(=O)c1nn(C(=O)c2cccc(C)c2)c2ncccc12 | 2 | – |
| – | N#Cc1nn(C(=O)C2CC2)c2ncccc12 | 0.034 | – |
| – | N#Cc1nn(C(=O)C2CCCC2)c2ncccc12 | 0.14 | – |
| Not Active | N#Cc1nn(Cc2ccccc2)c2ncccc12 | – | – |
| Not Active | COc1cccc(CNC(=O)c2cnc3c(Cl)c(C(C)(C)C)nn3c2C)c1 | – | – |
| – | N#Cc1cn(C(=O)C2CC2)c2cnccc12 | 0.183 | – |
| – | N#Cc1cn(C(=O)C2CC2)c2nccnc12 | – | 1.677 |
| – | N#Cc1nn(C(=O)C2CCCCC2)c2ncccc12 | 1.1 | – |
| Not Active | COc1cccc(CNC(=O)c2cnc3cc(C(C)(C)C)nn3c2C)c1 | – | – |
| – | Cc1cccc(C(=O)n2cc(C#N)c3cnccc32)c1 | – | 2.722 |
| Not Active | COc1cccc(NC(=O)c2cnc3c(Cl)c(C(C)(C)C)nn3c2C)c1 | – | – |
| Not Active | COc1cccc(CNC(=O)c2cnn3c(C)c(C(C)=O)cnc23)c1 | – | – |
| – | Nc1nn(C(=O)C2CC2)c2ncccc12 | 9.9 | – |
| Not Active | COc1cccc(NC(=O)c2cnn3c(C)c(C(C)=O)cnc23)c1 | – | – |
| – | Cc1cccc(C(=O)n2nc(C#N)c3cccnc32)c1 | 0.33 | – |
| – | N#Cc1cn(C(=O)C2CC2)c2cccnc12 | 0.023 | 4.472 |
| – | O=C(C1CC1)n1nc(C(F)(F)F)c2cccnc21 | 0.05 | 14.7 |
